What was measured:
[1] = enhancement of FD4 absorption; ref 17 (Gao et al., 2008); cited from earlier work
Caco-2 cells = experiment: MTT cytotoxicity test of absorption enhancers with SHL on Caco-2 cells; format: cell-based; settings: 24 h, with addition of SHL, tested 0.005-1.28 mg/mL
[2] = tested on: gastrointestinal membrane; experiment: Gastrointestinal membrane toxicity by morphological observation; format: in vivo; settings: rat
In short: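 Male Sprague–Dawley rats (~250 g) given SHL with or without absorption enhancers by oral gavage. After 8 h exposure, stomach, jejunum and colon were sectioned, with two sections per tissue on each slide. Sections were HE-stained and examined microscopically for mucosal morphology.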

[3] = tested on: influenza virus strain A/PR8/34(H1N1); format: cell-based, influenza virus A/PR8/34(H1N1) in MDCK cells

chitosan hexamer
concentration at which absorption enhancing effect is almost saturable [1]: ~0.5 % (w/v)

CCCCCCCCCC(=O)[O-].[Na+] [sodium caprate]
concentration safe for the Caco-2 cells (Caco-2 cells): up to 0.64 mg/mL
damage in the small intestine ([2]; oral with SHL, 150 mg/kg): significant damage in the small intestine
change in the morphology of the gastrointestinal membrane ([2]; oral with SHL, 25, 50, 100 mg/kg, 8 h exposure): did not cause any significant change
damage in the gastro and colon tissues ([2]; oral with SHL, different dosages (25-150 mg/kg)): no significant damage

NC(=O)c1ncn([C@@H]2O[C@H](CO)[C@@H](O)[C@H]2O)n1 [ribavirin, Ribavirin]
inhibition rate on influenza virus [3]: remarkable increase in inhibition rate
